The list is not random: actives were taken first. Their share in the collection is about 3.7%.
EP2 mod: modulates human prostaglandin E2 receptor EP2 signaling; AID 940; EP2-expressing cells, cAMP HTRF FRET, PGE2 co-stimulation; induction, % at 25 µM; P43116; hit rate 0.83% among 260,000;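 active = compounds whose cAMP rise, as percent of the full-agonist control response, exceeds 60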;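 note: rat C6 glioma line stably carrying human EP2 under a CMV promoter; the protocol text gives 20 µM as final concentration; 100% = response of wells given 1 µM PGE2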
CHO parental Ca: counter-screen: ATP calcium response change in parental CHO cells; inhibition, % at 5.6 µM; parental CHO-K1, ATP-induced calcium, Fluo-8 fluorescence; hit rate 0.63% among 330,000; AID 463079;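 active = inhibition above that plate's mean sample inhibition plus 3 SD, cut at about 26% in these data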;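 note: 0% = ATP-challenged DMSO wells and 100% = DMSO wells without ATP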
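Test system: untransfected parental CHO cell line; also added: ATP stimulus; dosing: 5.6 µM, single dose; signal: calcium-sensitive Fluo-8 fluorescence; measure: percent inhibition of ATP-evoked calcium rise, normalized to controls; benchmarks: low control ATP plus DMSO, high control DMSO only; replication: one well per compound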
OX1R antag-1: human HCRTR1 antagonism; O43613; CHO/OX1R cells, Fluo-8 calcium fluorescence, orexin A; inhibition, % at 5 µM; hit rate 0.43% among 330,000;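 active = inhibition above its plate's threshold, mean inhibition of all tested compounds on the plate plus 3 SD, cut at about 37% in these data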;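 note: 0% = orexin A challenge wells and 100% = SB-334867-A antagonist wells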
Target sequence (O43613 whole entry, looked up): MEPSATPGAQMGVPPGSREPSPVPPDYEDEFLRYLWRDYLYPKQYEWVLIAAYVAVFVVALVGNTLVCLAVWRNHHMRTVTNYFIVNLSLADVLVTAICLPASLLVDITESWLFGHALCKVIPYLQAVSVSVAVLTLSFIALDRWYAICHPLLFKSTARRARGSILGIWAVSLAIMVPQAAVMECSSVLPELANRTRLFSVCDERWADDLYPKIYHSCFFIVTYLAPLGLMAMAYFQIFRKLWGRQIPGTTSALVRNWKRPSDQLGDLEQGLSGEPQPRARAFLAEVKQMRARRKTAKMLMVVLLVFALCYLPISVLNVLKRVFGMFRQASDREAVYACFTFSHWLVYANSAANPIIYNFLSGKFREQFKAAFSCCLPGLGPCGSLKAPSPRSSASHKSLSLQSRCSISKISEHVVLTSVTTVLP
OX1R antag-2: antagonists of human orexin 1 receptor (OX1R); AID 485270; OX1R-expressing cells, FRET antagonist read-out; hit rate 1.8% among 330,000; O43613; inhibition, % at 6.6 µM; in the data active = inhibition mostly above about 38%, no sharp cut-off; inactive = mostly below about 40%;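 note: 0% = agonist challenge alone and 100% = reference antagonist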
GPR7 antag: blocks human GPR7 receptor signaling; P48145; GPR7-expressing cells, fluorescence antagonist assay; inhibition, % at 4.4 µM; hit rate 1.1% among 290,000; AID 1861; in the data active = inhibition above about 16%, passing the limit was not always enough;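 note: cells stimulated with the agonist NPW; 0% = agonist with vehicle and 100% = vehicle without agonist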
PGE2 EP2 inh: blocks the human prostaglandin E2 receptor EP2; C6 glioma cells expressing human EP2, cAMP TR-FRET; cells stimulated with saturating PGE2; inhibition, % at 25 µM; AID 1422; P43116; hit rate 0.52% among 260,000;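 active = percent inhibition above 40 after rounding to a whole number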;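 note: rat C6 glioma host cells with rolipram phosphodiesterase inhibitor present; the protocol text gives 20 µM as final concentration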
GPR7 antag cf: human GPR7 antagonism, confirmation assay; inhibition, % at 4.4 µM; hit rate 52% among 2,400; GPR7-expressing cells, calcium fluorescence antagonist mode; shares compounds with GPR7 antag; in the data active = inhibition above about 24%;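 note: stimulated with the GPR7 agonist NPW; 0% = agonist plus vehicle and 100% = vehicle alone without agonist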
MCHR1 antag: antagonizes human MCHR1, a GPR7 antagonist counter-screen. shares compounds with GPR7 antag. MCHR1-expressing cells, fluorescence antagonist assay. inhibition, % at 4.4 µM. hit rate 62% among 2,400; in the data active = inhibition above about 22%;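 note: 0% = vehicle with agonist and 100% = vehicle without agonist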
Numbers without * were called inactive.

For O=C(COc1ccc(Br)cc1CNC1CCCCC1)NCCc1ccccc1 the results were EP2 mod -29.1, CHO parental Ca -5.8, OX1R antag-1 -20.3, OX1R antag-2 12.5, GPR7 antag 21.0*, PGE2 EP2 inh 7.2, GPR7 antag cf 48.0* and MCHR1 antag 30.8*.
O=C(COC(=O)C1CCN(S(=O)(=O)c2ccc3c(c2)OCCO3)CC1)NC1CCS(=O)(=O)C1 (stereo unspecified) was read as CHO parental Ca 11.1, OX1R antag-1 -3.3 and OX1R antag-2 7.4.
For CCC(C(=O)N1CCOCC1)n1nc(C)c2sc3ccccc3c2c1=O (stereo unspecified) the results were CHO parental Ca -8.9, OX1R antag-1 -18.6, OX1R antag-2 13.3 and GPR7 antag -5.7.
Screening CCOc1cc(C)c(C(C)C)cc1S(=O)(=O)N1CC(C)OC(C)C1 (stereo unspecified) returned EP2 mod 44.6, CHO parental Ca -29.5, OX1R antag-1 -30.5, OX1R antag-2 31.2, GPR7 antag -8.2 and PGE2 EP2 inh 11.6.
For NC(=O)N/N=C/c1coc2ccc(O)cc2c1=O the results were EP2 mod 2.8, CHO parental Ca -2.5, OX1R antag-1 -12.8, OX1R antag-2 32.0, GPR7 antag 21.4*, PGE2 EP2 inh 1.6, GPR7 antag cf 4.7 and MCHR1 antag 4.3.
`COc1ccc(CN(C)C(C)C(=O)Nc2ccc(S(=O)(=O)N3CCCCC3)cc2)cc1F` (stereo unspecified) gave CHO parental Ca -24.0, OX1R antag-1 -30.6 and OX1R antag-2 3.3.
Screening O=C(Nc1ccc(Cl)cc1Cl)c1cc2ccccc2oc1=O returned EP2 mod -31.1 and PGE2 EP2 inh 9.6.
Screening O=c1c2sc(-c3ccccc3)cc2nc2n1CCCCC2 returned EP2 mod -40.4, CHO parental Ca -21.7, OX1R antag-1 -28.4, OX1R antag-2 6.4, GPR7 antag 15.8 and PGE2 EP2 inh 22.2.
For O=C(c1ccc(Br)cc1)C(CN1CCOCC1)c1ccccc1 (stereo unspecified) the results were CHO parental Ca -2.5, OX1R antag-1 8.2, OX1R antag-2 6.4, GPR7 antag 67.4*, GPR7 antag cf 59.0* and MCHR1 antag 85.5*.
`O=C(c1ccncc1)N1CCN(C(=O)c2ccncc2)CC1` gave EP2 mod 4.1, CHO parental Ca 2.7, OX1R antag-1 -9.7, OX1R antag-2 4.7, GPR7 antag -4.6 and PGE2 EP2 inh 5.0.
`COCCNC(=O)CSc1nc2ccc(N3CCOCC3)cc2c(=O)n1CCc1ccccc1` gave EP2 mod -28.4, CHO parental Ca -7.7, OX1R antag-1 -12.7, OX1R antag-2 12.2, GPR7 antag 9.5 and PGE2 EP2 inh 5.3.
Screening Cc1ccc2c(c1)c1c(n2CC(O)CNC2CCCC2)CCCC1 (stereo unspecified) returned EP2 mod -13.1, CHO parental Ca -5.1, OX1R antag-1 -17.9, OX1R antag-2 2.8, GPR7 antag 22.9*, PGE2 EP2 inh 8.2, GPR7 antag cf 53.4* and MCHR1 antag 41.2*.
Screening Cc1nonc1C(=O)N1CCCC(Nc2ccc(C(C)C)cc2)C1 (stereo unspecified) returned CHO parental Ca -12.7, OX1R antag-1 -12.7, OX1R antag-2 26.3, GPR7 antag 24.6*, GPR7 antag cf 5.4 and MCHR1 antag 26.2*.
`NCCSc1c(-c2ccccc2)[nH]c2ccccc12` gave EP2 mod -25.6, CHO parental Ca -8.7, OX1R antag-1 -3.0, OX1R antag-2 2.5, GPR7 antag 21.0*, PGE2 EP2 inh 19.6, GPR7 antag cf 19.3 and MCHR1 antag 22.6*.
`CC1(C)CCC(=O)N(c2ccccc2)C1=O` gave EP2 mod -2.3, CHO parental Ca -4.8, OX1R antag-1 -1.1, OX1R antag-2 11.7, GPR7 antag -2.5 and PGE2 EP2 inh 11.6.
COc1ccc(C[C@](C)(N)C(=O)O)cc1OC was read as CHO parental Ca -4.5, OX1R antag-1 -10.7 and OX1R antag-2 13.4.
For CN(Cc1cccs1)C(=O)CCCc1c[nH]c2ccccc12 the results were EP2 mod -23.3, CHO parental Ca -10.3, OX1R antag-1 -23.2, OX1R antag-2 19.9, GPR7 antag 32.9*, PGE2 EP2 inh 5.2, GPR7 antag cf 32.9* and MCHR1 antag 44.5*.
`COc1ccc(C(=O)/C=C/N(C)C)cc1` gave EP2 mod 1.8, CHO parental Ca -7.0, OX1R antag-1 -28.9, OX1R antag-2 17.9, GPR7 antag 26.9*, PGE2 EP2 inh 16.1, GPR7 antag cf -3.3 and MCHR1 antag -4.5.
For CC(NC(=O)Cn1c(NCCO)nc2ccccc21)C1CC2CCC1C2 (stereo unspecified) the results were EP2 mod -6.0, CHO parental Ca -19.3, OX1R antag-1 -12.4, OX1R antag-2 11.8, GPR7 antag 33.4*, PGE2 EP2 inh 7.0, GPR7 antag cf 27.0* and MCHR1 antag 21.0.
`COc1cccc(CNC(=O)CN2C(=O)COc3ccc(S(=O)(=O)N4CCOCC4)cc32)c1` gave CHO parental Ca -10.3, OX1R antag-1 -13.2, OX1R antag-2 23.2, GPR7 antag 32.1*, GPR7 antag cf -9.0 and MCHR1 antag 3.2.
For CC1CCN(CCCNC(=O)CN2C(=O)CSc3ccc(S(=O)(=O)N4CCC(C)CC4)cc32)CC1 the results were CHO parental Ca -23.9, OX1R antag-1 -24.4, OX1R antag-2 11.6, GPR7 antag 25.9*, GPR7 antag cf -4.8 and MCHR1 antag -9.0.
Cn1/c(=N/N=C/c2ccc([N+](=O)[O-])cc2)sc2ccccc21 was read as EP2 mod 5.2, GPR7 antag -1.6 and PGE2 EP2 inh 14.2.
`COc1ccc(NS(=O)(=O)c2ccc(-c3coc(C)n3)cc2)cc1` gave CHO parental Ca 10.5, OX1R antag-1 15.3, OX1R antag-2 19.8 and GPR7 antag -3.4.
O=C(CSc1ccccc1)Nc1ccc2c(c1)C(=O)NC2=O was read as CHO parental Ca 7.7, OX1R antag-1 14.3, OX1R antag-2 19.1, GPR7 antag 26.6*, GPR7 antag cf 37.0* and MCHR1 antag 36.0*.

High-throughput results: PubChem, several laboratories
